Source: ChEMBL document CHEMBL2157922, “Synthesis and antifungal activity of diverse C-2 pyridinyl and pyridinylvinyl substituted quinolines” (2012)

How the values were obtained:
Aspergillus flavus = test: Antifungal activity against Aspergillus flavus ATCC 9170 after 48 hrs by broth microdilution technique; assay type: functional; settings: ATCC 9170, 48 h
Method in brief: (§1)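 Moulds and dermatophytes were run by CLSI broth microdilution in MOPS-buffered RPMI-1640 at pH 7.0. Aspergillus was incubated at 30 °C and dermatophytes at 28–30 °C, in a moist, dark chamber. MIC100, the lowest concentration with no visible growth, was read visually at a time set by growth of the control fungus.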

Candida albicans [1] = test: Antifungal activity against Candida albicans CCC 125 after 48 hrs by broth microdilution technique; assay type: functional; settings: CCC 125, 48 h
Candida tropicalis = test: Antifungal activity against Candida tropicalis CCC 131 after 48 hrs by broth microdilution technique; assay type: functional; settings: CCC 131, 48 h
Cryptococcus neoformans [2] = test: Antifungal activity against Cryptococcus neoformans ATCC 32264 at 3.9 ug/ml after 48 hrs; assay type: functional; settings: ATCC 32264, 48 h
Method in brief: (§2)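 C. neoformans was tested by 96-well RPMI-1640 microdilution, with DMSO-matched growth and sterility control wells. Plates were incubated 48 h at 30 °C in a moist, dark chamber and read at OD405. % inhibition = 100 − (CTW − SCW)/(GCW − SCW), in duplicate. For the clinical isolates, MIC80 and MIC50 are the lowest concentrations giving 80% and 50% inhibition.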

Cryptococcus neoformans [3] = test: Antifungal activity against Cryptococcus neoformans IM 042074 after 48 hrs by broth microdilution technique; assay type: functional; settings: IM 042074, 48 h; method in brief: as §2
Cryptococcus neoformans [4] = test: Antifungal activity against Cryptococcus neoformans IM 983036 after 48 hrs by broth microdilution technique; assay type: functional; settings: IM 983036, 48 h; method in brief: as §2
Candida albicans [5] = test: Antifungal activity against Candida albicans CCC 129 after 48 hrs by broth microdilution technique; assay type: functional; settings: CCC 129, 48 h
Candida albicans [6] = test: Antifungal activity against Candida albicans ATCC 10231 at 31.2 ug/ml after 24 hrs; assay type: functional; settings: ATCC 10231, 24 h
Method in brief: (§3)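 C. albicans was grown in 96-well RPMI-1640 broth microdilution with compound wells diluted from DMSO stocks. Growth wells with matched DMSO and sterility wells were included. After 24 h at 30 °C in a moist, dark chamber, OD405 was read. % inhibition = 100 − (CTW − SCW)/(GCW − SCW) OD, done in duplicate.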

Nannizzia gypsea = test: Antifungal activity against Microsporum gypseum CCC 115 after 48 hrs by broth microdilution technique; assay type: functional; settings: CCC 115, 48 h; method in brief: as §1
Aspergillus niger = test: Antifungal activity against Aspergillus niger ATCC 9029 after 48 hrs by broth microdilution technique; assay type: functional; settings: ATCC 9029, 48 h; method in brief: as §1
Aspergillus fumigatus = test: Antifungal activity against Aspergillus fumigatus ATCC 26934 after 48 hrs by broth microdilution technique; assay type: functional; settings: ATCC 26934, 48 h; method in brief: as §1
Trichophyton rubrum = test: Antifungal activity against Trichophyton rubrum CCC 113 after 48 hrs by broth microdilution technique; assay type: functional; settings: CCC 113, 48 h
Candida albicans [7] = test: Antifungal activity against Candida albicans CCC 128 after 48 hrs by broth microdilution technique; assay type: functional; settings: CCC 128, 48 h
[8] = system: Trichophyton mentagrophytes; test: Antifungal activity against Trichophyton mentagrophytes ATCC 9972 after 48 hrs by broth microdilution technique; assay type: functional; settings: ATCC 9972, 48 h; method in brief: as §1
Candida parapsilosis = test: Antifungal activity against Candida parapsilosis CCC 124 after 48 hrs by broth microdilution technique; assay type: functional; settings: Lodderomyces parapsilosis, CCC 124, 48 h
Candida albicans [9] = test: Antifungal activity against Candida albicans ATCC 10231 after 48 hrs by broth microdilution technique; assay type: functional; settings: ATCC 10231, 48 h
Method in brief: (§4)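 Yeasts were tested by CLSI broth microdilution in RPMI-1640 buffered to pH 7.0 with MOPS, with compound from 250 down to 0.98 in DMSO stocks. Trays were held at 30 °C in a moist, dark chamber. MIC100, the lowest concentration giving total visual inhibition against the growth control, was read by eye at 48 h.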

Nakaseomyces glabratus = test: Antifungal activity against Candida glabrata CCC 115 after 48 hrs by broth microdilution technique; assay type: functional; settings: CCC 115, 48 h
Candida albicans [10] = test: Antifungal activity against Candida albicans CCC 127 after 48 hrs by broth microdilution technique; assay type: functional; settings: CCC 127, 48 h
Candida albicans [11] = test: Antifungal activity against Candida albicans ATCC 10231 at 7.8 ug/ml after 24 hrs; assay type: functional; settings: ATCC 10231, 24 h; method in brief: as §3
Candida albicans [12] = test: Antifungal activity against Candida albicans CCC 130 after 24 hrs by broth microdilution technique; settings: CCC 130, 24 h
Candida albicans [13] = test: Antifungal activity against Candida albicans CCC 130 after 48 hrs by broth microdilution technique; assay type: functional; settings: CCC 130, 48 h
Candida albicans [14] = test: Antifungal activity against Candida albicans ATCC 10231 at 15.6 ug/ml after 24 hrs; assay type: functional; settings: ATCC 10231, 24 h; method in brief: as §3
Cryptococcus neoformans [15] = test: Antifungal activity against Cryptococcus neoformans IM 972751 after 48 hrs by broth microdilution technique; assay type: functional; settings: IM 972751, 48 h; method in brief: as §2
Cryptococcus neoformans [16] = test: Antifungal activity against Cryptococcus neoformans IM 983040 after 48 hrs by broth microdilution technique; assay type: functional; settings: IM 983040, 48 h; method in brief: as §2
Saccharomyces cerevisiae = test: Antifungal activity against Saccharomyces cerevisiae ATCC 9763 after 48 hrs by broth microdilution technique; assay type: functional; settings: ATCC 9763, 48 h; method in brief: as §4
Candida albicans [17] = test: Antifungal activity against Candida albicans CCC 126 after 48 hrs by broth microdilution technique; assay type: functional; settings: CCC 126, 48 h
Cryptococcus neoformans [18] = test: Antifungal activity against Cryptococcus neoformans ATCC 32264 at 31.2 ug/ml after 48 hrs; assay type: functional; settings: ATCC 32264, 48 h; method in brief: as §2
Cryptococcus neoformans [19] = test: Antifungal activity against Cryptococcus neoformans ATCC 32264 after 48 hrs by broth microdilution technique; assay type: functional; settings: ATCC 32264, 48 h; method in brief: as §4
Cryptococcus neoformans [20] = test: Antifungal activity against Cryptococcus neoformans IM 00319 after 48 hrs by broth microdilution technique; assay type: functional; settings: IM 00319, 48 h; method in brief: as §2
Cryptococcus neoformans [21] = test: Antifungal activity against Cryptococcus neoformans ATCC 32264 at 15.6 ug/ml after 48 hrs; assay type: functional; settings: ATCC 32264, 48 h; method in brief: as §2
Cryptococcus neoformans [22] = test: Antifungal activity against Cryptococcus neoformans IM 972724 after 48 hrs by broth microdilution technique; assay type: functional; settings: IM 972724, 48 h; method in brief: as §2
Pichia kudriavzevii = test: Antifungal activity against Candida krusei CCC 117 after 48 hrs by broth microdilution technique; assay type: functional; settings: CCC 117, 48 h

CCc1ccc2nc(-c3ccccn3)ccc2c1
31.2 µg/mL: MIC80 (Candida tropicalis) | MIC50 (Candida albicans [5]) | MIC50 (Candida albicans [7]) | MIC80 (Candida parapsilosis) | MIC50 (Candida albicans [12]) | MIC80 (Candida albicans [17]) | MIC50 (Pichia kudriavzevii)
250 µg/mL: MIC (Aspergillus niger) | MFC (Candida albicans [9]) | MFC (Saccharomyces cerevisiae)
7.8 µg/mL: MIC80 (Cryptococcus neoformans [3]) | MIC80 (Cryptococcus neoformans [4]) | MIC50 (Candida albicans [9]) | MIC80 (Cryptococcus neoformans [16]) | MIC50 (Cryptococcus neoformans [20]) | MIC80 (Cryptococcus neoformans [22])
> 250 µg/mL: MFC (Aspergillus niger)
50%: inhibition at 3.9 µg/mL (Cryptococcus neoformans [2]) | inhibition at 7.8 µg/mL (Candida albicans [11])
15.6 µg/mL: MIC50 (Candida tropicalis) | MIC50 (Candida parapsilosis) | MIC80 (Candida albicans [9]) | MIC80 (Cryptococcus neoformans [15]) | MIC50 (Candida albicans [17]) | MIC80 (Cryptococcus neoformans [19]) | MIC80 (Cryptococcus neoformans [20])
125 µg/mL: MFC (Aspergillus flavus) | MIC80 (Candida albicans [1]) | MFC (Aspergillus fumigatus) | MFC (Cryptococcus neoformans [19])
62.5 µg/mL: MIC50 (Candida albicans [1]) | MIC80 (Candida albicans [5]) | MIC80 (Candida albicans [7]) | MIC50 (Nakaseomyces glabratus) | MIC80 (Nakaseomyces glabratus) | MIC50 (Candida albicans [10]) | MIC80 (Candida albicans [10]) | MIC80 (Candida albicans [13]) | MIC80 (Pichia kudriavzevii)
31 µg/mL: MIC (Cryptococcus neoformans [19])
62 µg/mL: MIC (Aspergillus flavus) | MFC (Nannizzia gypsea) | MIC (Nannizzia gypsea) | MIC (Aspergillus fumigatus) | MFC (Trichophyton rubrum) | MIC (Trichophyton rubrum) | MFC [8] | MIC [8] | MIC (Candida albicans [9]) | MIC (Saccharomyces cerevisiae)
3.9 µg/mL: MIC50 (Cryptococcus neoformans [3]) | MIC50 (Cryptococcus neoformans [4]) | MIC50 (Cryptococcus neoformans [15]) | MIC50 (Cryptococcus neoformans [16]) | MIC50 (Cryptococcus neoformans [19]) | MIC50 (Cryptococcus neoformans [22])
80%: inhibition at 31.2 µg/mL (Candida albicans [6]) | inhibition at 15.6 µg/mL (Candida albicans [14]) | inhibition at 31.2 µg/mL (Cryptococcus neoformans [18]) | inhibition at 15.6 µg/mL (Cryptococcus neoformans [21])
